Experimental data published in ChEMBL document CHEMBL1932987, “Straightforward palladium-mediated synthesis and biological evaluation of benzo[j]phenanthridine-7,12-diones as anti-tuberculosis agents” (Eur J Med Chem, 2012).
≈ marks a conversion by molar mass, not a printed value.

System: Mycobacterium tuberculosis
Assay: Antimycobacterial activity against multi-drug resistant Mycobacterium tuberculosis LAM-1 after 1 to 6 days by BACTEC 460-TB assay
Format: functional
Outline: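 Drug-resistant clinical LAM-1 isolate of M.tb. (resistant to isoniazid, rifampicin, rifabutin, prothionamid) tested in the BACTEC 460-TB radiometric system. Growth index read over time and compared with an untreated control and with a 100-fold diluted inoculum to derive MIC99. Isoniazid run in parallel to confirm resistance.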

## Cc1ccc2c3c(cnc2c1)C(=O)c1ccccc1C3=O
  MIC99: 0.71 µM (≈ 0.194 µg/mL)
